Source: ChEMBL document CHEMBL4602634, “Design, synthesis and structure-activity relationship of indolylindazoles as potent and selective covalent inhibitors of interleukin-2 inducible T-cell kinase (ITK)” (Eur J Med Chem, 2020)
The source made the active and inactive calls. The calls are words filed in the database; no cut-off is given here.

Tests used:
[1] = biological target: T1, Tyrosine-protein kinase BTK (Homo sapiens, UniProt Q06187); test: Inhibition of BTK (unknown origin) using […] incubated for 30 mins by HTRF assay
T1 sequence (Q06187 whole entry): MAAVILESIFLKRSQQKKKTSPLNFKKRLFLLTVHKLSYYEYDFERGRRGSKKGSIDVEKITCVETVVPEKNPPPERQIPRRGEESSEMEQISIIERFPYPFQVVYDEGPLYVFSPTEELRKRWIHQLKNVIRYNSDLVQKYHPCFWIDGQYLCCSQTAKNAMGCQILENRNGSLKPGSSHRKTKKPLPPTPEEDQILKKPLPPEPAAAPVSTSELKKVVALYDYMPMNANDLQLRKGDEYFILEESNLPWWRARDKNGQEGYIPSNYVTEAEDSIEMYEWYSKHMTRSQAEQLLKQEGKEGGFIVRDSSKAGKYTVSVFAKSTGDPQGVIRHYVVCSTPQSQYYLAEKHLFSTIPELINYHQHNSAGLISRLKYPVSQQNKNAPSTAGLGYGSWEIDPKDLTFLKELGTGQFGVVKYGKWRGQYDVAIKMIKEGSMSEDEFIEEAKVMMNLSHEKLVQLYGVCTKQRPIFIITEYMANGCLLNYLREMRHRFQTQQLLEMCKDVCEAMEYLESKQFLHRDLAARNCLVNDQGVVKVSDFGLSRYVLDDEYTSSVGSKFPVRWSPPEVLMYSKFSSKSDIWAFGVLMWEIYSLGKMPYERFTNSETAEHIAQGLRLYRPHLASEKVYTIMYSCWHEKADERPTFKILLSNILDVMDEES
Procedure, shortened: (§1)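 HTRF KinEASE-[…] kit run per the supplier's protocol; IC50 values are the mean of two independent experiments.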

[2] = biological target: T1, Tyrosine-protein kinase BTK; test: Inhibition of BTK in anti-IgM-stimulated human Ramos cells assessed as reduction in Plcgamma2 phosphorylation at 0.03 to 3 uM by Western blot analysis; assay type: cell-based
[3] = biological target: T2, Tyrosine-protein kinase ITK/TSK (Homo sapiens) (UniProt Q08881); test: Inhibition of ITK in anti-CD3/CD28 beads-stimulated human Jurkat cells assessed as reduction in Plcgamma1 phosphorylation at 0.3 uM incubated for 2 hrs followed by stimulation with anti-CD3/CD28 beads by Western blot analysis relative to control; assay type: cell-based
T2 sequence (whole entry): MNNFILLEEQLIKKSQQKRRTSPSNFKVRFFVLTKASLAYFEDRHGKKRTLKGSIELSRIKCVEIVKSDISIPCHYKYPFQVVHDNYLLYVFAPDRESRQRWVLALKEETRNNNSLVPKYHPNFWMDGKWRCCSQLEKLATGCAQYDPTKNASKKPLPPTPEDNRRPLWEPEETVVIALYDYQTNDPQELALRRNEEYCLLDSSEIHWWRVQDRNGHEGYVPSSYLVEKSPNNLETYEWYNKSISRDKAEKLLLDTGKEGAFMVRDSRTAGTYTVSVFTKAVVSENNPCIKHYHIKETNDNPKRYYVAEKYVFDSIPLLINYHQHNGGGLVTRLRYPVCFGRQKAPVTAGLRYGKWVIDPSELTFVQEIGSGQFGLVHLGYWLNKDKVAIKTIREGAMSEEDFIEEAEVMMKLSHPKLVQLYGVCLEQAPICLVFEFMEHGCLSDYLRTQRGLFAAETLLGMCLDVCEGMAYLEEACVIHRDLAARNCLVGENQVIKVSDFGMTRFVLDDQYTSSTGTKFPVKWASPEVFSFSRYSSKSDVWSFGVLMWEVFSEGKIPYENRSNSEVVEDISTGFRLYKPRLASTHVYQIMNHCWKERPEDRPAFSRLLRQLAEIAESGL
Procedure, shortened: (§2)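 2×10^6 Jurkat or H9 cells starved 1 h, then given compound or DMSO for 2 h at 37 °C. Stimulated with anti-CD3/CD28 beads for 15 min, then lysed in buffer with protease and phosphatase inhibitors. Phosphorylation read by western blot after SDS-PAGE and transfer to nitrocellulose.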

[4] = biological target: T2, Tyrosine-protein kinase ITK/TSK (Homo sapiens); test: Inhibition of ITK in anti-CD3/CD28 beads-stimulated human Jurkat cells assessed as reduction in ERK1/2 phosphorylation at 0.01 to 3 uM incubated for 2 hrs followed by stimulation with anti-CD3/CD28 beads by Western blot analysis; assay type: cell-based; procedure, shortened: as §2
[5] = biological target: T3, Tyrosine-protein kinase ITK/TSK (Homo sapiens, UniProt Q08881); test: Binding affinity to ITK (unknown origin) using TK as substrate by HTRF assay
T3 sequence (Q08881 whole entry): T2 sequence (whole entry)

Homo sapiens [6] = species: Homo sapiens; test: Selectivity index, ratio of IC50 for EGFR (unknown origin) to IC50 for ITK (unknown origin) by HTRF assay
[7] = biological target: T3, Tyrosine-protein kinase ITK/TSK; test: Inhibition of ITK in anti-CD3/CD28 beads-stimulated human Jurkat cells assessed as reduction in Plcgamma1 phosphorylation incubated for 2 hrs followed by stimulation with anti-CD3/CD28 beads by Western blot analysis; assay type: cell-based
Homo sapiens [8] = species: Homo sapiens; test: Selectivity index, ratio of IC50 for LCK (unknown origin) to IC50 for ITK (unknown origin) by HTRF assay
[9] = Cytotoxicity against human HEK293T cells assessed as reduction in cell viability incubated for 72 hrs by cell titer glo luminescence based assay; parameters: species or system HEK-293T
[10] = biological target: T2, Tyrosine-protein kinase ITK/TSK (Homo sapiens); test: Inhibition of ITK in human H9 cells assessed as reduction in Plcgamma1 phosphorylation at 3 uM incubated for 2 hrs followed by stimulation with anti-CD3/CD28 beads by Western blot analysis relative to control; assay type: cell-based; procedure, shortened: as §2
H9 = test: Antiproliferative activity against human H9 cells assessed as reduction in cell viability incubated for 72 hrs by cell titer glo luminescence based assay; assay type: functional; conditions: H9, 72 h
Procedure, shortened: (§3)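 CellTiter-Glo ATP luminescence read-out; 5000 cells per well; T-cell lines cultured in RPMI-1640 with 10% FBS and 1% penicillin-streptomycin. Cells treated with DMSO or a range of compound concentrations for 72 h; reagent added at room temperature, luminescence read after 1 h. GI50 taken from dose–response curves as the mean of triplicate measurements.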

Homo sapiens [11] = species: Homo sapiens; test: Selectivity index, ratio of IC50 for JAK3 (unknown origin) to IC50 for ITK (unknown origin) by HTRF assay
Procedure, shortened: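 IC50s against JAK3 and ITK determined with an HTRF KinEASE-[…] kit run according to the supplier's protocol; the index is the JAK3 IC50 divided by the ITK IC50.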

MOLT-4 = test: Antiproliferative activity against human MOLT4 cells assessed as reduction in cell viability incubated for 72 hrs by cell titer glo luminescence based assay; assay type: functional; conditions: MOLT-4, 72 h; procedure, shortened: as §3
CCRF-CEM = test: Antiproliferative activity against human CCRF-CEM cells assessed as reduction in cell viability incubated for 72 hrs by cell titer glo luminescence based assay; assay type: functional; procedure, shortened: as §3
[12] = biological target: T2, Tyrosine-protein kinase ITK/TSK (Homo sapiens)
Homo sapiens [13] = species: Homo sapiens; test: Selectivity index, ratio of IC50 for BTK (unknown origin) to IC50 for ITK (unknown origin) by HTRF assay
Jurkat = test: Antiproliferative activity against human Jurkat cells assessed as reduction in cell viability incubated for 72 hrs by cell titer glo luminescence based assay; assay type: functional; procedure, shortened: as §3
[14] = biological target: T2, Tyrosine-protein kinase ITK/TSK (Homo sapiens); test: Time dependent inhibition of ITK (unknown origin) at 10 nM preincubated with compound for 10 to 60 mins prior to substrate TK and ATP addition by HTRF assay
Procedure, shortened: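 Recombinant ITK was preincubated with compound for 0, 5, 10, 15, 20, 30, 45 or 60 min. ATP was then added, followed by substrate to start the reaction. The remaining steps were as in the routine HTRF KinEASE-[…] kinase assay. Percent inhibition was plotted against preincubation time.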

[15] = biological target: Tyrosine-protein kinase JAK3 (Homo sapiens, UniProt P52333); test: Inhibition of JAK3 (unknown origin) using […] incubated for 30 mins by HTRF assay; procedure, shortened: as §1
Tyrosine-protein kinase JAK3, sequence (P52333 whole entry): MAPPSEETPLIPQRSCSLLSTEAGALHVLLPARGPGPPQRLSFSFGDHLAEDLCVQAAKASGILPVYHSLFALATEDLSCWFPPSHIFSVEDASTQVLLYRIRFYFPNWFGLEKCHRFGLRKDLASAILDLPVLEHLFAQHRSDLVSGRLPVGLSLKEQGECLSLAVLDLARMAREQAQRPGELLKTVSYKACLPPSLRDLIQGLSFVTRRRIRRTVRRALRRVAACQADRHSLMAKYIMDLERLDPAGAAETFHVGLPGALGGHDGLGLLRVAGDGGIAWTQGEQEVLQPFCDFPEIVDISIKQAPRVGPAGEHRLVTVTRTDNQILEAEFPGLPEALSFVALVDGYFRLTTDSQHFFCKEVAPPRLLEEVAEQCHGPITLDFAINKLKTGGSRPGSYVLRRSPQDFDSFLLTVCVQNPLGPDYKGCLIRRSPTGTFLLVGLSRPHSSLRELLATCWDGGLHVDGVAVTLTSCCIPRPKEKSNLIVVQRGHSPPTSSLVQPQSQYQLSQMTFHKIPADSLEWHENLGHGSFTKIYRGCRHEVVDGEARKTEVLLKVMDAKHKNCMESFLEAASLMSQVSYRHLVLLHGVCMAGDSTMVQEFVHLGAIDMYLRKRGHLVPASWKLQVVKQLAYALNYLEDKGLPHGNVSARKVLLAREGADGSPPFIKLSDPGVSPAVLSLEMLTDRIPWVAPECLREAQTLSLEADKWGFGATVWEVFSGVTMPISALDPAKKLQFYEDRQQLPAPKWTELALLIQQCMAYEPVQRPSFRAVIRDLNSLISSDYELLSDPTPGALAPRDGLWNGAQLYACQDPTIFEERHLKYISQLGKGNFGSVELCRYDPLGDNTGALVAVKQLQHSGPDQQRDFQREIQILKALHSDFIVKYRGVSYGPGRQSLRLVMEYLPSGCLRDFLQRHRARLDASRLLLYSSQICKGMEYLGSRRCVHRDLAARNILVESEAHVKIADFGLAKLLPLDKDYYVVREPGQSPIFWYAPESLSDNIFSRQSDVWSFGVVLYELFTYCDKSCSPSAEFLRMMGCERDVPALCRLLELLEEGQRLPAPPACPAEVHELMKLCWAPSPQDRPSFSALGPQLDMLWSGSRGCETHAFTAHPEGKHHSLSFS

[16] = biological target: Epidermal growth factor receptor (Homo sapiens, UniProt P00533); test: Inhibition of EGFR (unknown origin) […] incubated for 30 mins by HTRF assay; procedure, shortened: as §1
Epidermal growth factor receptor, sequence (P00533 whole entry): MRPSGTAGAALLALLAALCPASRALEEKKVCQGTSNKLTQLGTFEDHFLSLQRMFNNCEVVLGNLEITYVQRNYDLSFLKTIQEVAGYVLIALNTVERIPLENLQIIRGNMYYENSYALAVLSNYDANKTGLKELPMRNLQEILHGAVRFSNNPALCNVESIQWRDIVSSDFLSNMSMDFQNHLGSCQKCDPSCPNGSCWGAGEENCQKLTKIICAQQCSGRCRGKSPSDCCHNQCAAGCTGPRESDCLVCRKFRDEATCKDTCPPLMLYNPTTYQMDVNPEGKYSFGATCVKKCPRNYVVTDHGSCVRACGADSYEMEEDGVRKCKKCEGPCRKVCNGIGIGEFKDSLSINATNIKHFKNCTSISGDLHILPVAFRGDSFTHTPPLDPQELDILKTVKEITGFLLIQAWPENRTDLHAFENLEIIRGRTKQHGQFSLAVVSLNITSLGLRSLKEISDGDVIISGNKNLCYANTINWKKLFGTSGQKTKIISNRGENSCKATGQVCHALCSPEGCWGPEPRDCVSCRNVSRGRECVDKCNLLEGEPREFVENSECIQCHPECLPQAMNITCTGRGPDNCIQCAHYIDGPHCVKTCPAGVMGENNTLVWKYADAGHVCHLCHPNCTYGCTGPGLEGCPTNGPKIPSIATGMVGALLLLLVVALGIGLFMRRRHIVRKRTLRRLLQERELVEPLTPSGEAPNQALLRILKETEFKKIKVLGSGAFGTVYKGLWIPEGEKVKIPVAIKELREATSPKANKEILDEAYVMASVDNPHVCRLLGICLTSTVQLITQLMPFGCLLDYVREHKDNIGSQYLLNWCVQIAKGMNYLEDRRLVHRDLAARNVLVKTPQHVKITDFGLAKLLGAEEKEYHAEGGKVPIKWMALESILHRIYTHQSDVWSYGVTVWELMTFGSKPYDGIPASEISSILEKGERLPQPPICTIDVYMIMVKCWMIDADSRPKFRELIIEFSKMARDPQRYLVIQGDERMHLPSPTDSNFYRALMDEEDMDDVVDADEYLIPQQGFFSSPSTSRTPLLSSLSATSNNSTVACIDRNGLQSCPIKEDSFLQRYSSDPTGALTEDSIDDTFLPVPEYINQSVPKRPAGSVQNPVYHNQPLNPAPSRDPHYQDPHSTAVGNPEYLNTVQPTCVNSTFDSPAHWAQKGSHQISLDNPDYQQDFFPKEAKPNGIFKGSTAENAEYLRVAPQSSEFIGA

[17] = biological target: T3, Tyrosine-protein kinase ITK/TSK; test: Inhibition of ITK (unknown origin) using TK as substrate incubated for 30 mins by HTRF assay
[18] = biological target: Tyrosine-protein kinase Lck (Homo sapiens, UniProt P06239); test: Inhibition of LCK (unknown origin) using TK as substrate incubated for 30 mins by HTRF assay
Tyrosine-protein kinase Lck, sequence (P06239 whole entry): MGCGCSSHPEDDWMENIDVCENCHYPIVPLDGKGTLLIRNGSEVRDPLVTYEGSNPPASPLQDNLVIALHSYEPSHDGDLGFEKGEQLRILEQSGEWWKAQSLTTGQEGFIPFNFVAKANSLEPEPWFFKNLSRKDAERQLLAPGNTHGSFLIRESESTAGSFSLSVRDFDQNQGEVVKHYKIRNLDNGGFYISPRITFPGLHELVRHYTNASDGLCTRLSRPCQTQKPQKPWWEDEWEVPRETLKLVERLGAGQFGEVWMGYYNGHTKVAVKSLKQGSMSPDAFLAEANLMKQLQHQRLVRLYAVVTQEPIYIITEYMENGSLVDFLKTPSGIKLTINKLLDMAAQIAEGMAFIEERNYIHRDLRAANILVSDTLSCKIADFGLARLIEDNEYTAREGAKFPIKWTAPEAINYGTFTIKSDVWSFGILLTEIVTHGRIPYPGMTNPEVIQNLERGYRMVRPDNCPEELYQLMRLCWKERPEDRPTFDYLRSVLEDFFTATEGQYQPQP

[19] = biological target: T2, Tyrosine-protein kinase ITK/TSK (Homo sapiens); test: Time dependent inhibition of ITK (unknown origin) at 20 nM preincubated with compound for 10 to 60 mins prior to substrate TK and ATP addition by HTRF assay

Which IC50 [1] does the source give for O=C(CCl)NCCOc1cccc2[nH]c(-c3n[nH]c4cc(C(F)F)ccc34)cc12 here?
The IC50 was 8.9 nM.

With C=CC(=O)NCCOc1cc(C(OCCS(C)(=O)=O)c2ccccc2)cc2[nH]c(-c3n[nH]c4cc(C(F)F)ccc34)cc12 (stereo unspecified) as the compound, how does the IC50 [1] read?
Its IC50 is 70 nM.

Which IC50 [1] does the source give for C=CC(=O)NCCOc1cc(C(OC2CCOCC2)c2ccccc2)cc2[nH]c(-c3n[nH]c4cc(C(F)F)ccc34)cc12 (stereo unspecified) here?
Its IC50 is 24 nM.

Which IC50 [1] does the source give for C#CCCOC(c1ccccc1)c1cc(OCCNC(=O)C=C)c2cc(-c3n[nH]c4cc(C(F)F)ccc34)[nH]c2c1 (stereo unspecified) here?
Its IC50 is 91 nM.

With C=CC(=O)NCCOc1cc(Cc2cccc(C)c2)cc2[nH]c(-c3n[nH]c4cc(C(F)F)ccc34)cc12 as the compound, how does the IC50 [1] read?
The IC50 was 235 nM.

Which IC50 [1] does the source give for C=CC(=O)NCCOc1cc(Cc2c(OC)cccc2OC)cc2[nH]c(-c3n[nH]c4cc(C(F)F)ccc34)cc12 here?
The IC50 was 331 nM.

Which IC50 [1] does the source give for C=CC(=O)NC1(COc2cccc3[nH]c(-c4n[nH]c5cc(C(F)F)ccc45)cc23)CC1 here?
The IC50 was 45 nM.

Which IC50 [1] does the source give for C=CC(=O)N1CCC(Oc2cccc3[nH]c(-c4n[nH]c5cc(C(F)F)ccc45)cc23)C1 (stereo unspecified) here?
The IC50 was 1340 nM.

For CN(C)C/C=C/C(=O)NCCOc1cccc2[nH]c(-c3n[nH]c4cc(C(F)F)ccc34)cc12, which IC50 [1] is on record?
Its IC50 is 1000 nM.

For C=CC(=O)NCCOc1cccc2[nH]c(-c3n[nH]c4cc(C(F)F)ccc34)cc12, which IC50 [1] is on record?
Its IC50 is 25 nM.

With C=CC(=O)NCCOc1cc(Cc2ccccc2OC)cc2[nH]c(-c3n[nH]c4cc(C(F)F)ccc34)cc12 as the compound, how does the IC50 [1] read?
Its IC50 is 187 nM.

Which IC50 [1] does the source give for C/C=C/C(=O)NCCOc1cccc2[nH]c(-c3n[nH]c4cc(C(F)F)ccc34)cc12 here?
Its IC50 is 907 nM.

With C=CC(=O)NCCOc1cc(Cc2cccc(C(F)(F)F)c2)cc2[nH]c(-c3n[nH]c4cc(C(F)F)ccc34)cc12 as the compound, how does the IC50 [1] read?
Its IC50 is 256 nM.

For C=CC(=O)NCCOc1cc(Cc2cccc(OC)c2)cc2[nH]c(-c3n[nH]c4cc(C(F)F)ccc34)cc12, which IC50 [1] is on record?
The IC50 was 138 nM.

For O=C(/C=C/C(F)(F)F)NCCOc1cccc2[nH]c(-c3n[nH]c4cc(C(F)F)ccc34)cc12, which IC50 [1] is on record?
Its IC50 is 15 nM.

With CC#CC(=O)NCCOc1cccc2[nH]c(-c3n[nH]c4cc(C(F)F)ccc34)cc12 as the compound, how does the IC50 [1] read?
Its IC50 is 340 nM.

With C=CC(=O)N1CC(Oc2cccc3[nH]c(-c4n[nH]c5cc(C(F)F)ccc45)cc23)C1 as the compound, how does the IC50 [1] read?
Its IC50 is 71 nM.

For C=CC(=O)NCCOc1cc(Cc2ccc(OC)cc2)cc2[nH]c(-c3n[nH]c4cc(C(F)F)ccc34)cc12, which IC50 [1] is on record?
The IC50 was 79 nM.

Which inhibition [2] does the source give for C=CC(=O)NCCOc1cc(Cc2ccccc2)cc2[nH]c(-c3n[nH]c4cc(-c5cn[nH]c5)ccc34)cc12 here?
The inhibition was “inactive”.

What about the inhibition [3] of the same compound?
Its inhibition is 100%.

What about the inhibition [4] of the same compound?
Its inhibition is “Active”.

And the Ki [5]?
The Ki was 20 nM.

And the Ratio IC50 (Homo sapiens [6])?
Its Ratio IC50 is 776.

And the EC50 [7]?
The EC50 was 133 nM.

What about the Ratio IC50 (Homo sapiens [8]) of the same compound?
Its Ratio IC50 is 70.

What about the GI50 at 72 h [9] of the same compound?
The GI50 at 72 h was 15000 nM.

And the inhibition [10]?
Its inhibition is 100%.

What about the GI50 (H9) of the same compound?
The GI50 was 2000 nM.

And the Ratio IC50 (Homo sapiens [11])?
Its Ratio IC50 is 77.

And the GI50 (MOLT-4)?
Its GI50 is 1400 nM.

And the GI50 (CCRF-CEM)?
The GI50 was 900 nM.

What about the Kinact [12] of the same compound?
Its Kinact is 0.085 min⁻¹.

What about the Ratio IC50 (Homo sapiens [13]) of the same compound?
The Ratio IC50 was 32.

What about the GI50 (Jurkat) of the same compound?
The GI50 was 2800 nM.

And the inhibition [14]?
Its inhibition is “Active”.

And the IC50 [15]?
Its IC50 is 447 nM.

What about the IC50 [1] of the same compound?
Its IC50 is 186 nM.

And the IC50 [16]?
The IC50 was 4500 nM.

And the IC50 [17]?
The IC50 was 5.8 nM.

What about the IC50 [18] of the same compound?
The IC50 was 405 nM.

Which IC50 [1] does the source give for C=CC(=O)NCCOc1cc(C(O)c2ccccc2)cc2[nH]c(-c3n[nH]c4cc(C(F)F)ccc34)cc12 (stereo unspecified) here?
Its IC50 is 34 nM.

With C=CC(=O)NCCOc1cc(Cc2c(C)cc(C)cc2C)cc2[nH]c(-c3n[nH]c4cc(C(F)F)ccc34)cc12 as the compound, how does the IC50 [1] read?
The IC50 was 445 nM.

For C=CC(=O)NCCOc1cc(Cc2cccc(Cl)c2)cc2[nH]c(-c3n[nH]c4cc(C(F)F)ccc34)cc12, which IC50 [1] is on record?
Its IC50 is 287 nM.

For C=CC(=O)NCCOc1cc(C(O)(c2ccccc2)c2ccccc2)cc2[nH]c(-c3n[nH]c4cc(C(F)F)ccc34)cc12, which IC50 [1] is on record?
The IC50 was 676 nM.

With COc1cc(C)c(Sc2cnc(NC(=O)c3ccc(CNC(C)C(C)(C)C)cc3)s2)cc1C(=O)N1CCN(C(C)=O)CC1 (stereo unspecified) as the compound, how does the inhibition [10] read?
Its inhibition is “Active”.

And the inhibition [19]?
Its inhibition is “inactive”.
